A number with no mark means an inactive call. Results filed as inconclusive are left out. Activity calls are given as the source filed them.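 How the source made its calls, unless noted: active means RAM network inhibition above 8.4% in each of two replicates, 3 SD over the compound average; inconclusive means above 8.4% inhibition in only one replicate; inactive means 8.4% inhibition or less in each replicate.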
Legend:
[1] = S. cerevisiae growth inhibition in permissive medium (OD615), pilot counter-assay for S. cerevisiae lifespan shortening project, permissive growth control (AID 705;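 active means growth inhibition above 25% in both replicates, a cutoff set 3 SD above the mean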); conditions: OD615, 24 h, at 10 µM, hits give high values
Procedure, shortened: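 Material: engineered DeaD yeast; Compound: one dose 10 µM, DMSO 0.25% final; Detection: absorbance (optical density) at 615 nm; Buffer or medium: permissive raffinose/galactose medium; Timing: 24 h exposure, 30 °C.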

[2] = S. cerevisiae growth inhibition in restrictive medium, OD615, pilot screen, restrictive growth control, yeast lifespan reduction project (AID 706;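 active means growth inhibition above a set limit, 3 SD over mean compound inhibition, in both replicates, cut at about 43% in these data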;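 further: modified DeaD lifespan yeast strain shifted to restrictive glucose medium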); conditions: OD615, 48 h, at 10 µM, hits give high values
Procedure, shortened: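 Buffer or medium: restrictive glucose medium (CSMM-D); test system: modified S. cerevisiae; doses: single dose of 10 µM compound final, 0.25% DMSO; schedule: 48 h compound exposure at 30 °C; detection: absorbance (optical density) measured at 615 nm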

[3] = doxorubicin toxicity protection in MRP-1 cells – H69AR cells, CellTiter-Glo, duplicate, MRP-1 activator project, pilot screen (AID 807;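 active means viability increase at or above a cutoff of the median across tested compounds plus 3 SD, cut at about 8.5% in these data, passing the limit was not always enough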;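 further: compound pretreatment 18-22 h then 72 h combined with doxorubicin; 0% = doxorubicin alone and 100% = vehicle without doxorubicin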); conditions: H69AR viability with doxorubicin, CellTiter-Glo luminescence; at 10 µM; hits give high values
[4] = viability of PTEN-null HCT116 cells – cell-based, HCT116 clonal line, CellTiter-Glo, pilot screen (AID 824;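 active means viability at or below 27.92% in each of two runs, the all-compound median minus 4 SD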;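 further: 0% = 20 µM Hyamine control and 100% = vehicle cell control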); conditions: HCT116 PTEN-deleted viability, 60 h, at 10 µM, hits give low values
[5] = RAM signaling pathway blockade in yeast – S. cerevisiae, Pdr1DBD-CYC8 efflux-inhibited sensitized strain, primary screen (AID 1298);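 further: 0% = DMSO untreated cells without growth and 100% = 10 µM 1-NA-PP1 full growth; higher means more yeast growth rescued from 5-FOA killing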; conditions: S. cerevisiae cbk1-as DSE1-URA3 strain, 5-FOA growth OD615, 2 d; at 50 µM; hits give high values
[6] = RAM pathway blockade in budding yeast – dse1pr::URA3 reporter, 5-FOA selection, pilot screen (AID 869;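 active means inhibition over a set limit, the all-compound mean plus 3 SD, in both replicate runs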;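 further: 0% = DMSO wells with no growth and 100% = 10 µM 1-NA-PP1 with full growth; RAM network block rescues cells from 5-FOA so hits raise OD615 growth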); conditions: S. cerevisiae dse1pr::URA3 5-FOA growth, OD615, 2 d; at 10 µM; hits give high values; strain carries analog-sensitive mutant Cbk1 kinase
[7] = viability of HCT116 without oncogenic beta-catenin – human colon tumor cells, pilot screen (AID 823;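 active means cell viability at or below a set limit in both duplicate runs, the limit being the all-compound median minus 4 SD, cut at about 23% in these data, passing the limit was not always enough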;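 further: 0% = wells killed by 20 µM Hyamine and 100% = untreated DMSO cell wells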); conditions: HCT116 beta-catenin knockout viability, CellTiter-Glo, 60 h; at 10 µM; hits give low values

Row | SMILES | growth inhibition [1] | growth inhibition [2] | viability increase [3] | viability [4] | RAM network inhibition [5] | inhibition [6] | viability [7]
1 | Cc1cc(NC(=O)c2ccc3c(c2)C(=O)N(C2CCCCC2)C3=O)no1 | -4.59% | -6.9% | -6.76% | 41.5% | 3.39% | – | –
2 | COc1ccc(NC2CS(=O)(=O)CC2NCc2ccco2)cc1 (stereo not given) | 3.62% | -15.4% | -4.04% | 96.2% | 4.2% | 1.94% | –
3 | CCc1ccc(-c2nc(CSCC(=O)N3CCN(c4ncccn4)CC3)c(C)o2)cc1 | -2.9% | -2.11% | -3.72% | 52.6% | 7.89% | – | –
4 | CC(C)c1ccc(-c2nc(N3CCCC3)nc3n[nH]c(N)c23)cc1 | -26.6% | 10.3% | -5.36% | – | 10.8% | 3.83% | 69.8%
5 | COc1ccc(OC(C)C(=O)Nc2cccc(OC)c2)cc1 (stereo not given) | -4.58% | -2.9% | -4.64% | 97.9% | -0.52% | 0.625% | –
6 | CCN(CC)CCN1C(=O)C(=O)/C(=C(/O)c2ccc(C)cc2)C1c1ccncc1 (stereo not given) | 2.04% | -2.02% | 0.64% | 97.9% | 5.38% | 0.635% | –
7 | CC(NC(=O)C(C)(C)C)c1nc2ccccc2n1C (stereo not given) | 5.72% | 5.71% | -3.14% | – | 3.17% | 0.63% | 95.1%
8 | Cc1c(C(=O)NCc2ccc3c(c2)OCO3)oc2ccc(S(=O)(=O)N3CCCC3)cc12 | -2.78% | -4.95% | -0.63% | 66.1% | 4.67% | 1.78% | –
9 | O=C1c2ccccc2C(=O)N1CSc1nnnn1-c1ccccc1 | -1.45% | 31.4% | -2.14% | 104% | 6.61% | 2.01% | –
10 | Cc1ccc(OCCCC(=O)Nc2nncs2)cc1 | -9.25% | -13.4% | 0.75% | – | 1.98% | 1.92% | 105%
11 | Cc1cc(S(=O)(=O)N2CCN(Cc3ccc4c(c3)OCO4)CC2)cc(C)c1N1CCCC1=O | -10.6% | -19.3% | -3.13% | 53.6% | 0.73% | -0.21% | –
12 | CCCn1c(CN2CCN(c3cccc(Cl)c3)CC2)nc2c1c(=O)n(C)c(=O)n2C | -4.45% | -8.51% | -4.06% | 54% | 1.38% | – | –
13 | Cc1cccc(C)c1NC(=O)CSc1nnc([C@@H]2CCCN2C(=O)OC(C)(C)C)o1 | -11.8% | -6.59% | -1.42% | – | 8.94% | 2.23% | 96.3%
14 | CC1CCc2sc3nc(N4CCN(CCO)CC4)n4ncnc4c3c2C1 (stereo not given) | -9.92% | 7.57% | -7.82% | – | 5.04% | 0.655% | 73.3%
15 | COc1ccccc1CC(=O)Nc1ccc(-c2nnc(-c3ccco3)o2)cc1 | -3.64% | 8.35% | -2.58% | 77.7% | 8.02% | – | –
16 | Cc1ccc2c(c1)c(C)c(C)n2CC(O)Cn1nc(C)cc1C (stereo not given) | -13% | 3.35% | -4.76% | – | 0.58% | 2.1% | 87.1%
17 | CC(=O)c1ccc(C(=O)Nc2nnc(-c3ccc(Cl)cc3)o2)cc1 | -1.45% | 17% | -3.75% | 22.3% (active) | 2.8% | – | –
18 | CC1CCCN(c2nc3c(c(=O)n(C)c(=O)n3C)n2Cc2ccccc2)C1 (stereo not given) | -0.33% | -3.24% | -2.17% | – | 1.56% | 1.67% | 85.9%
19 | CCCCC(NC(C)=O)c1nc2ccccc2n1CCCC (stereo not given) | -16.8% | -12.2% | -4.34% | – | 4.56% | 1.69% | 86.6%
20 | CCOc1cccc2c1OC1(C)CC2NC(=O)N1c1cccc(Cl)c1 (stereo not given) | -12% | 5.29% | -1.53% | – | 5.25% | -0.045% | 99.2%

Row | SMILES | growth inhibition [1] | growth inhibition [2] | viability increase [3] | viability [4] | RAM network inhibition [5] | inhibition [6] | viability [7]
21 | CCNc1nc(NCC)nc(OCCNS(=O)(=O)c2cc(C)ccc2C)n1 | 7.46% | 6.54% | -2.5% | 95.3% | 1.53% | 0.235% | –
22 | O/N=C1\CCCc2oc3c(c21)CCCC3 | -7.12% | -2.73% | -1.84% | 97.5% | 1.89% | 2.48% | –
23 | Cc1ccc(-c2nc(-c3ccccn3)no2)cc1 | 1.26% | 10.2% | -5.02% | 24.4% (active) | 1.82% | -0.485% | –
24 | CC(=O)c1ccc(NC(=O)CSc2nnc(NC(=O)CN3CCOCC3)s2)cc1 | 8.22% | 7.59% | -1.64% | – | 0.62% | 2.19% | 102%
25 | CCCCNC(=O)NS(=O)(=O)c1ccc(NS(=O)(=O)c2ccccc2)cc1 | -10.8% | -7.74% | -0.52% | 98.4% | 4.35% | 2.14% | –
26 | O=C(Cn1nnc(-c2ccccc2NC(=O)c2ccccc2F)n1)NCc1ccco1 | -7.91% | -7.09% | -6.92% | – | 4.52% | 1.39% | 73.9%
27 | CN(CCNC(=O)c1cc2c(=O)n(C)c3ccccc3c2n1C)Cc1ccccc1 | -12% | -7.87% | -8.65% | 41.1% | -0.47% | 1.83% | –
28 | CCn1c(=O)c2c3c(sc2n2c(SCc4ccc(F)cc4)nnc12)CCCC3 | -17.7% | -16.7% | -7.59% | 25.7% (active) | 3.4% | 2.28% | –
29 | O=C(C1CCCN(S(=O)(=O)c2ccc(F)cc2)C1)N(Cc1cccs1)C1CC1 (stereo not given) | -11.5% | -6.14% | -1.34% | 71.7% | 2.87% | 2.02% | –
30 | Cc1ccccc1C(=O)Nc1nnc(-c2ccc(F)cc2)o1 | -3.21% | 11.5% | -2.91% | – | 4.65% | 0.6% | 33%
31 | CCSc1nnc(NC(=O)C2CC=CCC2C(=O)O)s1 (stereo not given) | -17.7% | -7.56% | -0.57% | – | 4% | 0.665% | 103%
32 | CCN(Cc1ccncc1)C(=O)c1cccc(S(=O)(=O)N2CCOCC2)c1 | -4.12% | 6.31% | -2.89% | – | 9.82% | 1.07% | 99.1%
33 | c1ccc(CSc2nnc3c(n2)OC(c2ccco2)Nc2ccccc2-3)cc1 (stereo not given) | -10.6% | 2.27% | -4.19% | 88.8% | 7.16% | 0.38% | –
34 | COc1ccc(N2CCN(CCNC(=O)c3ccc(NC(=O)C4CCCO4)cc3)CC2)cc1 (stereo not given) | -14% | -9.71% | -1.61% | – | 7.42% | 1.68% | 99.8%
35 | CCOC(=O)Nc1cc(C(=O)OCC)c(C)nc1C | -8.02% | -10% | -1.85% | – | 0.73% | 1.25% | 98.7%
36 | CCN1CCN(Cc2nc3c(c(=O)n(C)c(=O)n3C)n2CCCc2ccccc2)CC1 | -5.05% | -8.71% | -4.04% | – | 7.54% | 0.665% | 91%
37 | CN1CCc2c(sc3nc(SCC(=O)N4CCOCC4)nc(N)c23)C1 | -4.38% | 0.52% | -4.4% | – | 5.05% | 0.215% | 95.1%
38 | Cc1ccccc1-c1nnc(SCC(=O)Nc2ccc(Cl)cc2)n1N | -8.16% | 0.61% | 2.22% | – | 5.42% | 1.17% | 94.5%
39 | Cc1cc(NS(=O)(=O)c2ccccc2)cc(Cl)c1O | -22.9% | 2.72% | -2.8% | 86.2% | 2.58% | 1.4% | –
40 | CSc1nnc2c(n1)OC(c1cn(C)c3ccccc13)N(C(C)=O)c1ccccc1-2 (stereo not given) | -8.46% | -4.85% | -2.79% | 98.9% | 3.59% | 1.54% | –

From PubChem BioAssay
